TLR9-MyD88 block = blocks human TLR9 binding to MyD88; 340,000 tested, 0.21% active; inhibition, % at 4.98 µM; CHO BLA complementation TLR9-MyD88, CCF4 FRET ratio;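 active means inhibition above the mean over all tested compounds plus 3 SD, cut at about 21% in these data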;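 further: 0% = DMSO only wells and 100% = clavulanate BLA inhibitor control wells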
CHOP UPR activ = activators of apoptotic arm of unfolded protein response (CHOP) | CHO-CHOP luciferase reporter, UPR activation, luminescence; percent of tunicamycin response over DMSO baseline | activation, % at 10 µM | 330,000 tested, 0.34% active | AID 449763;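 active means at 10 µM dose, activation of 40% or more, normalized to positive control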;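 further: 100% = tunicamycin at 10 µg/mL and 0% = DMSO alone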
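Dosing – one dose, 10 µM in 0.5% DMSO · System – CHO-CHOP cells, stable luciferase reporter of PERK-eIF2a-CHOP signalling · Input – 500 cells/well · Control set – tunicamycin 10 µg/mL final as positive, DMSO-only wells as negative · Timing – 6 h compound treatment, 37 °C · Measure – % activation vs tunicamycin · Technique – luminescence read with Steady-Glo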
NOD2 RIPK2 PPI = blocks binding of human NOD2 to RIPK2; inhibition, % at 4.98 µM; CHO BLA complementation NOD2-RIPK2, CCF4 ratio; 360,000 tested, 0.38% active; in the data active means inhibition above about 21%;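 further: 0% = vehicle only and 100% = reference blocker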
TLR4-MyD88 BLA = blocks binding of human TLR4 to MyD88 | inhibition, % at 8.4 µM | HeLa CL3-4 TLR4/MyD88 BLA complementation, FRET ratio | 200,000 tested, 0.18% active | O00206+Q99836; in the data active means inhibition above about 25%;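 further: 0% = vehicle and 100% = reference inhibitor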
UPR XBP1 act = activators of adaptive arm of unfolded protein response (XBP1); CHO-XBP1 luciferase reporter, IRE1-XBP1 UPR activation, luminescence; percent of tunicamycin response, DMSO as zero; activation, % at 20 µM; 330,000 tested, 0.33% active;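 active means versus positive control, 20 µM dose yields 30% or more activation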;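 further: 100% = tunicamycin at 10 µg/mL and 0% = DMSO only wells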
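Material: CHO cell line with stable XBP1 luciferase reporter; buffer or medium: F12 medium containing 10% fetal bovine serum; compound: single point, 20 µM final compound, 1% DMSO; incubation: 6 h treatment, 37 °C; measured by: glow luminescence from Steady-Glo reagent; evaluation: activation, % of tunicamycin; control set: tunicamycin high, DMSO low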
CHOP inhibitor = inhibitors of CHOP induction in ER stress response | inhibition, % at 10 µM | CHO-K1 CHOP-promoter luciferase, tunicamycin-induced, 15-18 h | 220,000 tested, 3.8% active;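 active means compounds that reduced the stress-induced luciferase reporter signal by more than about 70% of percent inhibition, limit read from the data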;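 further: 0% = tunicamycin plus vehicle and 100% = wells without tunicamycin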
* = called active by the depositor; / = not tested or not shown. This is one part of a sample in which hits are shown more often than they occur.

SMILES	TLR9-MyD88 block	CHOP UPR activ	NOD2 RIPK2 PPI	TLR4-MyD88 BLA	UPR XBP1 act	CHOP inhibitor
COc1ccc(N(C(=O)CCl)C(C(=O)NCCc2ccccc2)c2cccs2)cc1 (stereo not given)	3	/	6	10	/	93*
COC(=O)c1ccc(N=NNc2cccc(Br)c2)cc1	-2	/	-4	-9	/	91*
CCCCCC(=O)N1C[C@H](n2cc(COC(=O)c3ccccc3)nn2)[C@@H](O)C[C@@H]1c1ccc(Cl)cc1	-11	/	5	/	/	/
CC1CCN(S(=O)(=O)N2CCC(C(=O)NCc3ccc(F)cc3Cl)CC2)CC1	-7	/	1	/	/	/
Cc1cc(C)c(S(=O)(=O)NCC(c2ccco2)N2CCc3ccccc3C2)c(C)c1 (stereo not given)	-7	3	-5	/	-1	/
COc1ccc(CNc2nc3c(c(C(F)(F)F)n2)CCCCC3)cc1	/	/	/	-16	/	90*
O=C(COc1cc(Cl)c(Cl)cc1Cl)Nc1cccc(O)c1	-4	3	6	/	-3	79*
C=CCOC(=O)N1CCC2CC1c1c(-c3ccc(C(F)(F)F)cc3)cccc12 (stereo not given)	/	/	-3	/	/	/
CC1CCN(C(=O)Cn2c(=O)n(CCc3ccccc3)c(=O)c3ccccc32)CC1	-4	-2	0	0	-1	88*
OCC[C@@H]1C[C@H](O)[C@@H](O)[C@]2(OCc3cc(C(F)(F)F)ccc32)O1	/	/	-4	/	/	/
Cc1ccc(C)c(NC(=O)CN(C)C(=O)[C@@H](NC(=O)c2ccc(C(C)(C)C)cc2)C(C)C)c1	-2	-1	-1	-3	-4	83*
CC(C)OCCCNc1nc(Cl)nc2c1cnn2C	6	/	5	/	/	/
CNC(=O)c1sc(N2N=C3/C(=C\c4ccccc4)CCCC3C2c2ccccc2)nc1C (stereo not given)	-8	/	-1	/	/	/
Fc1ccc(-n2nnc(-c3cnc4ccccc4c3)n2)cc1	3	-7	3	-8	-8	72*
Cc1ccc(OCC(=O)Nc2cccc(-c3nnc(-c4ccccc4)o3)c2)c(C)c1	1	3	1	-8	1	14
CC(C)(C)c1ccc(C(=O)N2CCCCCC2=O)cc1	-1	-7	3	-10	-4	89*
O=C(CSc1nnc(SCc2ccc(Cl)cc2)s1)N/N=C/c1c[nH]c2ccccc12	-8	/	-3	-4	/	92*
C=C/C(C)=C/[C@@]1(C)SC(=O)C(C)=C1O	/	/	/	/	/	-6
NC(=S)c1ccc[n+]([C@@H]2O[C@@H](COP(=O)([O-])OP(=O)(O)OC[C@H]3O[C@@H](n4cnc5c(N)ncnc54)C(OP(=O)(O)O)[C@H]3O)C(O)C2O)c1 (stereo not given in full)	/	/	/	/	/	-6
CCOC(=O)c1c(N)nn(C(=O)C(C)(C)C)c1-c1ccccc1	1	1	-7	-10	1	94*
NNC(=O)c1ccc(COc2ccc3ccccc3c2)cc1	5	2	-10	/	-2	85*
c1ccc(-c2nc(-n3nc4ccccc4n3)nc3ccccc23)cc1	-6	-2	-5	-4	16	74*
CC(=O)Nc1ccccc1/C=C/c1ccc2c(C)ccc(O)c2n1	-6	3	0	-10	2	-19
CCNC(=O)C1(C)CCCN(C(=O)c2cc(-c3ccccc3)cs2)C1 (stereo not given)	/	/	1	/	/	/
CCCN(CC(=O)Nc1cc(Cl)cc(Cl)c1)CC(=O)Nc1ccc(F)c(F)c1F	-13	3	3	7	-2	76*
SMILES	TLR9-MyD88 block	CHOP UPR activ	NOD2 RIPK2 PPI	TLR4-MyD88 BLA	UPR XBP1 act	CHOP inhibitor
COc1cc(OC)cc(-c2nc3ccccc3c(=O)n2OC(=O)c2ccccc2C)c1	6	0	7	7	22	94*
COC(=O)c1cc(CN2CCN(c3ccccc3C)CC2)ccc1O	0	-3	-8	1	-2	72*
CC(C)C1C(=O)N(Cc2cn(CCC3OCCO3)nn2)CCS(=O)(=O)N1Cc1ccc(-c2ccc(Cl)cc2)cc1 (stereo not given)	-4	/	-2	/	/	/
CCOC(=O)c1[nH]c2ccc(OC)cc2c1NC(=S)N1CCN(c2cccc(C)c2C)CC1	6	-2	-7	5	-5	61
CCOC(=O)C1C(C(=O)OCC)C(C)(C)C1N(C)C (stereo not given)	5	/	-6	/	/	/
Cc1ccc2c(c1)sc1nc(=O)n(-c3ccc(Cl)cc3)c(=O)n12	5	3	-2	-12	9	80*
O=C(COC(=O)CCN=C1NS(=O)(=O)c2ccccc21)NNC(=O)c1ccccc1	-11	2	1	/	0	/
CCOC(=O)C(=Cc1ccc2c(c1)OCO2)c1ccccc1	-3	/	-9	/	/	/
Cc1cccc(C)c1OCCCCc1c(C)n[nH]c1C	3	1	-10	3	-1	86*
O=C1c2cccc3c(N4CCCCC4)ccc(c23)C(=O)N1c1ccc(Cl)cn1	/	/	/	28*	/	/
O=C(COC(=O)CNS(=O)(=O)c1c(Cl)cccc1Cl)Nc1ccccc1Sc1ccccc1	5	-1	9	-1	1	45
COC(=O)C(Cc1ccccc1)NC(=O)COc1ccc(C(C)(C)C)cc1 (stereo not given)	3	-2	11	-6	0	93*
Cc1ccc(NC(=O)Cn2cnc3ccccc32)cc1C	-3	-2	2	1	-3	15
COc1cc(NC(=O)NCCN2CCN(c3ccc(Cl)cc3)CC2)ccc1C	3	-2	-3	14	9	84*
CC1CCC(C(C)C)C(OC(=O)COC(=O)c2cccn2C)C1 (stereo not given)	10	-1	-3	6	-3	5
COc1ccc(-c2nn3c(-c4ccccc4)nnc3s2)cc1	7	0	-1	-6	4	60
Cc1ccc(C)c(N2CCN(C(=O)C3CCN(c4nc(C)cc(C)n4)CC3)CC2)c1	-4	0	9	-4	-3	88*
C=CCc1cc(C=O)cc(OC)c1OCc1c(Cl)cccc1Cl	6	2	-14	-1	-1	73*
O=C(CSc1nc2ccccc2[nH]1)N1CCCCC1	-4	5	-13	-6	0	-28
O=C(NCc1ccco1)c1ccc(Cn2c(=O)c3sccc3n(Cc3cccc(F)c3)c2=O)cc1	-4	-1	-9	-4	-1	72*
C[C@H](NC(=O)c1ncn2c1C(=O)N[C@@H](C)C2)c1ccccc1	8	/	3	/	/	/
Cc1ccccc1OCC(O)CN(Cc1ccccc1O)C1CCCCC1 (stereo not given)	-1	1	-1	1	-4	88*
CCOC(=O)Cc1ccc(NCc2ccc(Cl)cc2)cc1	5	0	6	-5	1	78*
